Screening data as filed in PubChem.
DDE Tn6 FP inh: disrupts Tn6 cyclic peptide binding to fibrin D-Dimer-E complex | inhibition, % at 8.3 µM | hit rate 0.21% among 370,000 | P02675 | Fibrin DD(E) TRITC-Tn6 fluorescence polarization displacement;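 active = inhibition above a per-campaign cutoff: mean of compounds within control limits plus 3 SD, cut at about 15% in these data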;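 note: 0% = median of all compound wells on the plate and 100% = blocking peptide control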
Target sequence (P02675 whole entry, looked up): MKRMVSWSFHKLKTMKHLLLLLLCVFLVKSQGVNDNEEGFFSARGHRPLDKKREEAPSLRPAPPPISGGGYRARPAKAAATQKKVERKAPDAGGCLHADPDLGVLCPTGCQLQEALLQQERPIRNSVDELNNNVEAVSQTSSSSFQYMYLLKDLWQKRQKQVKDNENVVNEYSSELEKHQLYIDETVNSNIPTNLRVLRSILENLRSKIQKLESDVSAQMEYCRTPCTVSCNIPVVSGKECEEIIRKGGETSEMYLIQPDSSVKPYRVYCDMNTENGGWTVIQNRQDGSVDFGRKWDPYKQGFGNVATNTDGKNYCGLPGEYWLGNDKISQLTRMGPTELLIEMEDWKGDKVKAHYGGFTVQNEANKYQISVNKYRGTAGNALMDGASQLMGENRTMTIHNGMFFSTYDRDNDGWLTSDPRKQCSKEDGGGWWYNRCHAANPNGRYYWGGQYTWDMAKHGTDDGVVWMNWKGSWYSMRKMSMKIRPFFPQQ
Tn7 DDE FP: inhibitors of Tn7 peptide binding to human fibrin DD(E); P02675; hit rate 0.13% among 370,000; FP displacement of FITC-Tn7 peptide from fibrin DD(E); 0% = median of compound wells per plate; inhibition, % at 8.3 µM;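 active = inhibition above the mean of compounds falling within the control limits plus 3 SD of them, cut at about 14% in these data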;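 note: 0% = plate median of compound wells and 100% = 10 µM Aha-Tn7 peptide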
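Assay system: Human fibrin DD(E) protein | Medium: Tris buffer with calcium and detergent, pH 7.8 | Reagent: 0.1 µM fluorescent Tn7 | Compound dosing: Single point at 8.3 µM | Times: 10 min preincubation, 3 h with tracer, room temperature | Detection: Fluorescence polarization of the labelled Tn7 tracer | Controls: Aha-Tn7 high control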
RTF Ca sens act: cardiac RTF calcium sensitization. IANBD-labeled TnC RTF fluorescence at EC20 calcium; 0% EC20 calcium, 100% full calcium. activation, % at 7.2 µM. P19429+P45379. hit rate 0.24% among 340,000. AID 493008;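 active = activation above the mean over all tested compounds plus 3 SD, cut at about 30% in these data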;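 note: rise in fluorescence read as greater calcium sensitivity of cardiac thin filaments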
Keap1 Nrf2 FP: disrupts human Keap1 binding to Nrf2 peptide; Keap1 Kelch-Nrf2 peptide fluorescence polarization, 1536-well; Q14145; inhibition, % at 9.4 µM; hit rate 0.15% among 340,000; in the data active = inhibition above about 12%;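 note: human Keap1 Kelch domain with fluorescein labeled Nrf2 9mer peptide probe; 0% = neutral control wells and 100% = peptide positive control; higher means more block of Keap1 binding to Nrf2 peptide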
C-LANA FP: blocks KSHV LANA C-terminal domain binding to DNA; MBP-C-LANA/FAM-LBS DNA binding, fluorescence polarization; inhibition, % at 9 µM; hit rate 0.078% among 340,000; AID 504423;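 active = highest replicate inhibition at or above 60% at 9 µM, even if other replicates fall short; inactive = all replicates below 60% inhibition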;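 note: 0% = neutral control wells and 100% = 4 µM acridine orange control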
Cardiac RTF inh: cardiac RTF calcium desensitization | P19429+P45379 | inhibition, % at 7.15 µM | IANBD-labeled cardiac RTF, Ca2+ fluorescence | hit rate 0.12% among 340,000;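 active = inhibition above the mean inhibition of all tested compounds plus 3 SD, cut at about 17% in these data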;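 note: assay run at fixed EC70 calcium of 1.6 mM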
Tn7 DDE conf: DD(E)-Tn7 binding inhibition, FP confirmation; FP displacement of TRITC-Tn7 peptide from DD(E); 0% set at plate's compound-well median; hit rate 5% among 460; inhibition, % at 8.3 µM; shares compounds with Tn7 DDE FP; AID 720628;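 active = inhibition above the campaign cutoff, the mean of compounds within control limits plus 3 SD, cut at about 14% in these data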;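 note: 100% = median FP of high control wells holding Aha-Tn7 inhibitor peptide; displacers lower polarization since freed probe rises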
DDE Tn7 FP ctr: counter-screen hit for Tn7 peptide-fibrin DD(E) binding disruption. shares compounds with Tn7 DDE FP. TRITC-Tn7 probe displacement, fluorescence polarization. inhibition, % at 8.3 µM. hit rate 3% among 460. AID 720633;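 active = inhibition above the cutoff, the mean of compounds lying between the control bounds plus 3 SD of those compounds, cut at about 17% in these data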;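 note: 0% = median of compound sample wells and 100% = excess unlabeled Aha-Tn7 peptide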
* marks the source's active call; other numbers are inactive results; x = no result given. The list is not random: actives were taken first. Their share in the collection is about 0.73%.

SMILES	DDE Tn6 FP inh	Tn7 DDE FP	RTF Ca sens act	Keap1 Nrf2 FP	C-LANA FP	Cardiac RTF inh	Tn7 DDE conf	DDE Tn7 FP ctr
CCc1ccc(NC(=O)c2cc(C)no2)cc1	5.4	3.7	-0.8	5.0	0.4	-3.3	x	x
COc1ccc(OC)c(NC(=O)c2ccc(-c3cccs3)cc2)c1	-6.6	14.8*	6.4	-2.9	-1.6	6.4	7.2	2.5
CC(C)C(=O)Nc1nnc(COc2ccc(Cl)cc2)s1	0.0	14.5*	-3.4	-0.7	-1.4	3.7	-2.6	-4.7
C[C@@H]1Cc2c(O)c(O)cc(O)c2C(=O)O1	x	x	-2.3	-2.4	6.1	-0.3	x	x
COc1ccccc1NS(=O)(=O)c1cc(Cl)ccc1OC	4.5	13.8*	-7.8	0.0	-1.0	-2.7	10.4	7.4
CC(C=NN=C1C(=O)Nc2ccccc21)=Cc1ccccc1	7.1	-0.5	x	x	x	x	x	x
Cc1ccc(O)c(C(C)c2c[nH]c3ccccc23)c1 (centres undefined)	8.0	10.7	x	x	x	x	x	x
C[C@H]1CN[C@@H](CCO)/C1=C\c1ccccc1	-1.4	13.9*	-5.9	2.5	-1.5	-4.6	3.0	5.2
CCNS(=O)(=O)c1ccc(CCC(=O)Nc2ccc3c(c2)OCCO3)cc1	3.3	15.3*	-4.0	1.8	0.1	-8.4	0.9	-5.8
C=CCN(CC=C)C[C@@H]1CSCCS(=O)(=O)N1	-4.9	-5.4	x	x	x	x	x	x
COc1ccccc1C1C(C(=O)NCc2ccccc2)=C(C)Nc2ncnn21 (centres undefined)	-0.9	3.7	0.1	-1.9	0.3	0.1	x	x
O=C(CSc1nc2c(cnn2-c2ccc(F)cc2)c(=O)[nH]1)N1CCCCC1	3.3	14.6*	-1.1	3.4	-1.3	-10.4	0.8	0.4
CCOc1ccc(OCC(=O)Nc2cc3c(cc2C(=O)O)OCCCO3)cc1	0.5	5.9	-3.2	-2.8	-1.0	-20.7	x	x
COc1ccc(S(=O)(=O)N2CCC(C(=O)N3CCCC3)CC2)cc1Cl	-1.2	14.7*	0.6	-1.2	0.7	-0.2	4.8	3.1
CC(NC(=O)COC(=O)[C@@H]1CCCN1S(=O)(=O)c1ccccc1F)C12CC3CC(CC(C3)C1)C2 (some centres undefined)	3.4	13.9*	-0.1	-1.1	-2.0	-1.6	0.2	-0.3
Cc1cc(C(=O)NNc2c(Cl)cccc2Cl)no1	3.2	14.2*	-4.0	0.2	-0.9	-7.8	2.3	-3.5
Cc1ccc(C(=O)NCCN(C)C)c(C)c1	0.7	6.8	7.2	-0.1	-0.3	-7.7	x	x
O=C(CP(=O)(c1ccccc1)c1ccccc1)Nn1cnnc1	1.9	16.5*	1.7	0.5	0.6	-2.4	-0.5	-3.6
C=C[C@@H]1c2cc(C)ccc2N(S(=O)(=O)c2ccc(C)cc2)[C@H](c2ccccc2)C1(C#N)C#N	1.4	14.0*	-0.4	-7.1	0.5	10.8	-0.6	-13.2
COC(=O)C1=C(C)N(Cc2cccc(C(F)(F)F)c2)C(=NCC2CC2)NC1c1cccc(C(F)(F)F)c1 (centres undefined)	5.8	6.2	x	x	x	x	x	x
COc1ccc(-n2nnnc2CNC(=O)C2CC(=O)N(c3ccc(F)cc3)C2)cc1 (centres undefined)	-0.9	14.3*	x	x	x	x	6.6	0.2
C/C(=N\NC(=O)c1cc2c(s1)CCC(C)C2)c1ccncc1 (centres undefined)	-7.6	-2.8	-3.9	-1.6	0.9	3.7	x	x
Cc1ccc(Cn2cc(COC(=O)Nc3ccc(F)cc3)nn2)cc1	6.1	4.6	x	x	x	x	x	x
O=C1c2ccccc2NC(c2cn[nH]c2-c2ccccc2)N1O (centres undefined)	-4.7	-6.1	4.5	4.2	-0.8	-10.3	x	x
CCOC(=O)C1=CN(Cc2ccco2)S(=O)(=O)N(C)C1c1ccc2ccccc2c1 (centres undefined)	-1.2	15.4*	-6.5	1.7	-2.0	-7.2	2.5	-3.4
SMILES	DDE Tn6 FP inh	Tn7 DDE FP	RTF Ca sens act	Keap1 Nrf2 FP	C-LANA FP	Cardiac RTF inh	Tn7 DDE conf	DDE Tn7 FP ctr
CN1OC[C@@H]2CN(C(=S)Nc3cc(C(F)(F)F)cc(C(F)(F)F)c3)[C@H](c3ccccc3Br)C[C@@H]21	2.9	2.3	x	x	x	x	x	x
N#C/C(=C\c1cccnc1)C(=O)Nc1ccccc1	-3.1	1.1	11.2	-0.7	5.9	-8.8	x	x
CCC1CCc2sc(C(=O)Nc3cc(S(=O)(=O)N4CCOCC4)ccc3OC)cc2C1 (centres undefined)	-10.3	-5.5	x	x	x	x	x	x
COC(=O)c1ccc(C2NC(=O)CCC2[N+](=O)[O-])cc1 (centres undefined)	-9.5	14.1*	-2.0	-9.9	-2.4	-3.7	3.2	-9.9
COC(=O)c1cccc(NC(=O)Nc2ccc(Cl)cc2)c1	0.6	2.9	x	-0.8	-2.0	x	x	x
Cc1cc(-c2cccs2)c2c(N)c(C(=O)c3ccc4c(c3)OCO4)sc2n1	-1.1	-5.8	9.6	-1.7	12.6	-20.0	x	x
O=C(CSc1nnc(Cc2ccccc2)o1)NCCN1C(=O)CSC1=O	1.2	16.2*	0.4	-0.4	0.6	9.0	9.4	3.6
COc1cc(NC(=O)NC2CCCCN(Cc3cccc(Cl)c3)C2=O)cc(OC)c1 (centres undefined)	-3.2	-2.9	x	x	x	x	x	x
CC(=O)n1c2ccccc2c2ccccc21	9.0	13.9*	2.8	-0.7	2.6	-1.2	1.0	-7.2
COCCn1c(COc2cccc(OC)c2)nnc1SCC(=O)NC1CCCCC1	1.5	18.6*	-3.2	-7.1	0.2	-1.5	-3.4	-4.3
O=[N+]([O-])c1cccc(S(=O)(=O)N2CCN(S(=O)(=O)N3CCOCC3)CC2)c1	3.0	3.3	-5.8	-1.6	0.4	-2.5	x	x
CCC(C)(C)NC(=O)C(c1ccccn1)N(C(=O)c1csnn1)C1CCCCC1 (centres undefined)	2.0	14.2*	2.3	-3.8	1.2	-4.8	0.6	-2.3
CC(=O)Nc1ccc(NC(=O)c2c([N+](=O)[O-])cnn2C)cc1	5.2	14.9*	6.5	-0.6	-0.1	-25.5	3.5	1.8
COc1ccc(Cn2nnnc2C(c2ccc3ncccc3c2)N2CCN(C3CCCCC3)CC2)cc1 (centres undefined)	4.5	14.3*	0.7	-7.9	-1.0	-2.0	0.3	1.2
Cc1cc(NS(=O)(=O)c2ccc(NC(=O)Cc3ccc(Cl)c(F)c3)cc2)no1	-6.1	5.9	x	x	x	x	x	x
O=C1NC(=O)/C(=C\c2ccc(Cl)cc2Cl)N1	4.1	-4.2	1.8	1.1	3.6	1.2	x	x
